We go through one compound from ChEMBL document CHEMBL4431326, “Tumor Targeting with Novel 6-Substituted Pyrrolo [2,3-d] Pyrimidine Antifolates with Heteroatom Bridge Substitutions via Cellular Uptake by Folate Receptor α and the Proton-Coupled Folate Transporter and Inhibition of de Novo Purine Nucleotide Biosynthesis” (J Med Chem, 2016).

Activity calls are given as the source filed them. The rule behind the calls is not given here.

The nature of data set [1]: Cytotoxicity in RFC-null Chinese hamster R2 cells assessed as reduction in cell viability measured after 96 hrs by Cell-Titer Blue fluorescence analysis. The settings on record: Cricetulus griseus, R2, 96 h. It counts as cell-based.
Data set [2] addresses T1, Trifunctional purine biosynthetic protein adenosine-3 (Homo sapiens, UniProt P22102).
T1 sequence (P22102 whole entry): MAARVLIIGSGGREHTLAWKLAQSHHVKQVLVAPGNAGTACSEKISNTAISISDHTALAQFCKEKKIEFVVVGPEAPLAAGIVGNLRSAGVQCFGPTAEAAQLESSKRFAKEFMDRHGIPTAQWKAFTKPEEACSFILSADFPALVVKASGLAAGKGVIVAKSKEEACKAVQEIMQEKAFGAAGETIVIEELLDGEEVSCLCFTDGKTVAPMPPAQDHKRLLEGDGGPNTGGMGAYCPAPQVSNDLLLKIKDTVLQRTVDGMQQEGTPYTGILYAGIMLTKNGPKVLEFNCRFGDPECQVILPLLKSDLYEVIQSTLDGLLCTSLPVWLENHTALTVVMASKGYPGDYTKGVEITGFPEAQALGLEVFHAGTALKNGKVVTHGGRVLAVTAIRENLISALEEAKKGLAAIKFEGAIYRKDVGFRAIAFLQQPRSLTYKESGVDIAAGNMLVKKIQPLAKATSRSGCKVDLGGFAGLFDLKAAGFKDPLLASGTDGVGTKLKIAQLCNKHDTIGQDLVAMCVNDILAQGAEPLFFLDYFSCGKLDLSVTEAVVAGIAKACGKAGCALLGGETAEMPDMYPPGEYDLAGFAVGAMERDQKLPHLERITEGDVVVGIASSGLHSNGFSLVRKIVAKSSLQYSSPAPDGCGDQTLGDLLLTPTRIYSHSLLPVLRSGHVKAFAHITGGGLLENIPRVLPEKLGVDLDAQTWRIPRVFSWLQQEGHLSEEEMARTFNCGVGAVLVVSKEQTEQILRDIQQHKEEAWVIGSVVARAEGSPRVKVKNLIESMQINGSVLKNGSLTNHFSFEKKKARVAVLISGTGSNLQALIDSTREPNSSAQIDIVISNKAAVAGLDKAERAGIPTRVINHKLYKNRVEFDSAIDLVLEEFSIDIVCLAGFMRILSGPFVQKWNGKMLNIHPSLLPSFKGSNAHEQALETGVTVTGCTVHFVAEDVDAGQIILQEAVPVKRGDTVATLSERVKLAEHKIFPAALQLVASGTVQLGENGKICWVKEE
The data set is described as follows: Inhibition of GARFTase in human KB cells expressing RFC/FR-alpha/PCFT assessed as decrease in incorporation of [14C(U)]-glycine into [14C]formyl GAR incubated for 1 hr followed by addition of [14C(U)]-glycine measured after 16 hrs in presence of azaserine. It is filed as cell-based.

The nature of data set [3]: Toxicity in standard diet fed SCID mouse xenografted with human IGROV1 cells assessed as body weight loss at 96 and 150 mg/kg, iv administered qd for 4 times post 2 days of tumor implantation measured during compound treatment. It is filed as organism-based. The settings on record: in vivo, 48 h. (Xenograft models place foreign cells or tissue in a host animal.)
For data set [4], the target named is T2, GAR transformylase/AICAR transformylase (Homo sapiens) (UniProt P31939+P22102). The data set is described as follows: Inhibition of GARFTase/AICARFTase in human KB cells expressing RFC/FR-alpha/PCFT assessed as cell growth inhibition measured after 96 hrs in presence of 60 uM adenosine by Cell-Titer Blue fluorescence analysis. It is filed as cell-based.
T2 sequence (P31939 whole entry, looked up, one chain of several): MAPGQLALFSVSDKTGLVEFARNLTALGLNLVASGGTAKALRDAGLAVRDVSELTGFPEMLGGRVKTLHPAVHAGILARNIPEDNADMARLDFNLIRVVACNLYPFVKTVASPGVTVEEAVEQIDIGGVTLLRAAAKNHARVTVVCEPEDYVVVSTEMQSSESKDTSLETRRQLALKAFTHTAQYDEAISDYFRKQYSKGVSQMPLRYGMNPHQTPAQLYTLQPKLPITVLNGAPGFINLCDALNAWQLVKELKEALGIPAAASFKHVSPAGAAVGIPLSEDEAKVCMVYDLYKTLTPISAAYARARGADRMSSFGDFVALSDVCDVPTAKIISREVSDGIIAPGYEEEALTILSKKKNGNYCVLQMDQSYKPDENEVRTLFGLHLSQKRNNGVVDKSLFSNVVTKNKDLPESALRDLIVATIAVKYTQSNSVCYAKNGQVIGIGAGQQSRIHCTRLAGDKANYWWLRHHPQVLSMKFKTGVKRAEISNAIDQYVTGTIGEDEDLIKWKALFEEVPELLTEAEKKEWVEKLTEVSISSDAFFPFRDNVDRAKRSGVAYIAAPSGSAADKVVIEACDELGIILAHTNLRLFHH
Data set [5] has as its target Folate receptor alpha (Homo sapiens) (UniProt P15328). The data set is described as follows: Displacement of [3H]folic acid from human FR-alpha receptor expressed in Chinese hamster RT16 cells measured after 15 mins relative to folic acid. It counts as cell-based. Also on record: concentration or dose not given beside the values. Background: In a radioligand displacement assay an active substance lowers the binding of a labelled ligand.

Data set [6] concerns the target T3, Proton-coupled folate transporter (Homo sapiens) (UniProt Q96NT5).
T3 sequence (whole entry): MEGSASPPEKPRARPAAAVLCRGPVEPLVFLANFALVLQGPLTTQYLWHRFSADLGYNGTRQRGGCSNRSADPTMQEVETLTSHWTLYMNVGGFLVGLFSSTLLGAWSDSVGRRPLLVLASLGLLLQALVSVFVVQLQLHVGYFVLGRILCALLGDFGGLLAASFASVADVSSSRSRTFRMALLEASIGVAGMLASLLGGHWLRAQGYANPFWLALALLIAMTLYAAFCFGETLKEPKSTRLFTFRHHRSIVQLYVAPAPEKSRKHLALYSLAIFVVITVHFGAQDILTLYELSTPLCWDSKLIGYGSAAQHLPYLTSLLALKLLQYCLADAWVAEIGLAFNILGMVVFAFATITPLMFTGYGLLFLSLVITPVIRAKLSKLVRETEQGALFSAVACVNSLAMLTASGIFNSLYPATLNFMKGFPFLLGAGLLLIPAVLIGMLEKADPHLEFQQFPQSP
The data set is described as follows: Inhibition of [3H]MTX uptake at human PCFT expressed in Chinese hamster R2/PCFT4 cells at 1 uM and pH 5.5 measured after 5 mins. It is filed as cell-based.

For another data set, the system named is KB. The data set is described as follows: Antiproliferative activity against human KB cells expressing human RFC/FR-alpha/PCFT assessed as reduction in cell viability measured after 96 hrs in presence of folic acid by Cell-Titer Blue fluorescence analysis. It is filed as functional, cell-based.
For data set [7], the target named is T3, Proton-coupled folate transporter (Homo sapiens). The data set is described as follows: Inhibition of [3H]MTX uptake at human PCFT expressed in Chinese hamster R2/PCFT4 cells at 10 uM and pH 5.5 measured after 5 mins. It counts as cell-based.
Data set [8] has as its target Folate receptor beta (Homo sapiens) (UniProt P14207). The data set is described as follows: Displacement of [3H]folic acid from human FR-beta receptor expressed in Chinese hamster D4 cells measured after 15 mins relative to folic acid. It counts as cell-based.
In data set [9] the test system is IGROV-1. The data set is described as follows: Antitumor activity against human IGROV1 cells xenografted into folate-deficient diet fed SCID mouse assessed as tumor growth delay at 150 mg/kg, iv administered […] post 2 days of tumor implantation. It counts as functional. The method, boiled down: (§1)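 Female NCR SCID mice, 11 weeks, ~20 g, on folate-deficient or standard diet from 14 days pre-implant; bilateral s.c. IGROV1 fragments (30–60 mg); 5 mice/group; tail-vein dosing from day 2 (Q3d schedules) in 5% ethanol, 1% Tween-80, 0.5% NaHCO3, water, pH 6.5; caliper mass (a×b²)/2; T/C and T−C delay.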

Data set [10] concerns the target Bifunctional purine biosynthesis protein ATIC (Homo sapiens) (UniProt P31939). The data set is described as follows: Inhibition of AICARFTase in human KB cells expressing RFC/FR-alpha/PCFT assessed as cell growth inhibition measured after 96 hrs in presence of 320 uM AICA by Cell-Titer Blue fluorescence analysis. It counts as cell-based.
The test system of data set [11] is IGROV-1. The data set is described as follows: Antitumor activity against human IGROV1 cells xenografted into folate-deficient diet fed SCID mouse assessed as tumor cell kill at 150 mg/kg, iv administered […] post 2 days of tumor implantation measured on day 20. It is filed as functional.
Data set [12] has as its target T2, GAR transformylase/AICAR transformylase (Homo sapiens). The data set is described as follows: Inhibition of GARFTase/AICARFTase in human KB cells expressing RFC/FR-alpha/PCFT assessed as cell growth inhibition measured after 96 hrs in presence of 10 uM thymidine by Cell-Titer Blue fluorescence analysis. It is filed as cell-based.
The test system of data set [13] is IGROV-1. The data set is described as follows: Antiproliferative activity against human IGROV1 cells expressing human FR-alpha/PCFT assessed as reduction in cell viability measured after 96 hrs in presence of folic acid by Cell-Titer Blue fluorescence analysis. It counts as functional, cell-based. As to conditions: IGROV-1, 96 h.
In data set [14] the test system is IGROV-1. The data set is described as follows: Antitumor activity against human IGROV1 cells xenografted into standard diet fed SCID mouse assessed as tumor growth at 28 mg/kg, iv administered […] post 2 days of tumor implantation measured on day 20 relative to control. It counts as functional. The method, boiled down:
as §1

Chain of Folate receptor alpha (Homo sapiens) (P15328 25-234 limits assumed): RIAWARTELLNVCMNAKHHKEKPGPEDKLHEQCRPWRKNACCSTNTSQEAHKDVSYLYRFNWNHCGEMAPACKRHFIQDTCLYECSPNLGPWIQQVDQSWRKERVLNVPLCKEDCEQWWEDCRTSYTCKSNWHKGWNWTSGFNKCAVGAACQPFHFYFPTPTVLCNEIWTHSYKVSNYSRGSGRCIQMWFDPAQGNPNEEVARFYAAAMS
Chain of Folate receptor beta (Homo sapiens) (P14207 17-230 limits assumed): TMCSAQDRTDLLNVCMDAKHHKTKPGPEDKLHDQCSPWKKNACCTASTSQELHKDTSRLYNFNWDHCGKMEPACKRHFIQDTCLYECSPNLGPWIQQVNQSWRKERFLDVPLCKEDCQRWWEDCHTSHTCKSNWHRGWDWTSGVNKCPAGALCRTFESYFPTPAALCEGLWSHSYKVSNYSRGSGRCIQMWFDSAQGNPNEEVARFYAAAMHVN
Chain of Bifunctional purine biosynthesis protein ATIC (Homo sapiens) (P31939 whole entry, looked up): as the sequence (P31939 whole entry, looked up, one chain of several) above

The term IC50 denotes the point on the concentration scale where inhibition reaches its midpoint. By inhibition is commonly meant the drop in the measured response relative to a control, in per cent. For orientation: T/C means the ratio of treated to control. Take `Nc1nc2[nH]c(CCNc3ccc(C(=O)N[C@@H](CCC(=O)O)C(=O)O)cc3)cc2c(=O)[nH]1`: the IC50 in [1] was over 1000 nM; in data set [2] it was 2.64 nM; in the data set with KB it was 666 nM; in the data set on IGROV-1 [13] it was 872 nM. Moreover, the Activity entry in [3] was “Non-Toxic”. Besides, the inhibition result in data set [4] was “inactive”. Moreover, the inhibition in data set [5] lay within 60 to 110%; in data set [6], 30 to 60%; in [7], 80 to 90%; in data set [8] it was 60 to 110%. The Time with IGROV-1 [9] turned out to be 15 days. In addition, the inhibition result in data set [10] and in data set [12] was “Active” throughout. Moreover, the LCK in the data set with IGROV-1 [11] came to 2.3. In the data set with IGROV-1 [14], the T/C stood at 68%.
